According to ChEMBL document CHEMBL3124872, “Discovery and early development of TMC647055, a non-nucleoside inhibitor of the hepatitis C virus NS5B polymerase” (J Med Chem, 2014):
pEC50, pKd: −log10 of the molar value. Calls of active or inactive are those of the source. The calls are words filed in the database; no cut-off is given here.

Key:
[1] = system: Hepatitis C virus; test: Antiviral activity against Hepatitis C virus genotype 1a infected in human HuH7-SG cells after 3 days by RT-PCR analysis; assay type: functional, organism-based, Hepacivirus hominis; conditions: subtype 1a, Huh-7, 72 h
[2] = system: Hepatitis C virus; test: Antiviral activity against Hepatitis C virus harboring […] D168V mutant infected in human HuH7 by luciferase reporter gene assay; assay type: functional, organism-based; conditions: Hepacivirus hominis; Huh-7
[3] = system: Homo sapiens; test: Toxicity in human assessed as effect on vital signs at 300 to 1250 mg, po bid for 5 days followed by morning dose on day 6; assay type: organism-based; conditions: in vivo, 120 h
In short: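 Healthy volunteers given oral b.i.d. doses of 300, 1000 or 1250 mg for 5 days plus a morning dose on day 6, in hydroxypropyl-β-cyclodextrin vehicle; adverse events, laboratory parameters, vital signs, food consumption, appetite, ECG and plasma 4-β-hydroxycholesterol (CYP3A4 induction marker) monitored.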

[4] = system: Hepatitis C virus; test: Antiviral activity against Hepatitis C virus harboring NS5B M414T mutant infected in human HuH7 by luciferase reporter gene assay; assay type: functional, organism-based; conditions: Hepacivirus hominis; Huh-7
[5] = Binding affinity to Hepatitis C virus genotype 1a NS5B by surface plasmon resonance analysis; parameters: species or system Hepatitis C virus subtype 1a
In short: (§1)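 Surface plasmon resonance binding to NS5B polymerase of the stated genotype; association and dissociation rate constants measured, from which Kd and residence half-life were derived; median Kd reported.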

[6] = system: Hepatitis C virus; test: Antiviral activity against Hepatitis C virus harboring NS5B M423T mutant infected in human HuH7 by luciferase reporter gene assay; assay type: functional, organism-based; conditions: Hepacivirus hominis; Huh-7
[7] = system: Hepatitis C virus; test: Antiviral activity against Hepatitis C virus genotype 1a infected in po dosed human assessed as decrease in HCV RNA level administered bid for 5 days followed by morning dose on day 6; assay type: functional, organism-based; conditions: Hepacivirus hominis; subtype 1a
In short: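 HCV genotype 1-infected patients received oral b.i.d. doses of 500 mg or 1000 mg in a hydroxypropyl-β-cyclodextrin vehicle for 5 days, plus a morning dose on day 6. The read-out was the median maximum decrease in HCV RNA from baseline in GT1a patients with data up to Day 6.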

[8] = Binding affinity to Hepatitis C virus genotype 6a NS5B by surface plasmon resonance analysis; parameters: species or system Hepatitis C virus subtype 6a; in short: as §1
[9] = system: Homo sapiens; test: Toxicity in human assessed as gastrointestinal side-effects at 300 to 1250 mg, po bid for 5 days followed by morning dose on day 6; assay type: organism-based; conditions: in vivo, 120 h
In short: (§2)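 Oral b.i.d. dosing for 5 days plus a single morning dose on day 6, in a hydroxypropyl-β-cyclodextrin vehicle. Healthy volunteers received 300, 1000 or 1250 mg; HCV genotype 1-infected patients received 500 or 1000 mg. Monitoring covered adverse events graded by severity, laboratory parameters, vital signs, food consumption, appetite and ECG.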

[10] = system: Hepatitis C virus; test: Antiviral activity against Hepatitis C virus genotype 1b infected in human HuH7 cells after 72 hrs by luciferase reporter gene assay; assay type: functional, organism-based, Hepacivirus hominis; conditions: Huh-7, 72 h
[11] = Binding affinity to Hepatitis C virus Con 1b wild-type NS5B by surface plasmon resonance analysis; parameters: species or system Hepatitis C virus (isolate Con1); in short: as §1
[12] = system: Hepatitis C virus; test: Antiviral activity against Hepatitis C virus genotype 1b infected in human assessed as log10 reduction in HCV RNA level at 1000 mg, po bid for 5 days followed by morning dose on day 6 relative to control; assay type: functional, Hepacivirus hominis
In short: (§3)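 Oral b.i.d. dosing of HCV genotype 1-infected patients at 500 mg or 1000 mg for 5 days, plus a morning dose on day 6, in hydroxypropyl-β-cyclodextrin vehicle. Read-out was the median maximum decrease in plasma HCV RNA from baseline (log10), using patients with HCV RNA data available up to Day 6.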

[13] = system: Hepatitis C virus; test: Antiviral activity against Hepatitis C virus genotype 1a infected in human assessed as log10 reduction in HCV RNA level at 1000 mg, po bid for 5 days followed by morning dose on day 6 relative to control; assay type: functional, Hepacivirus hominis, subtype 1a; in short: as §3
[14] = Binding affinity to Hepatitis C virus genotype 2b NS5B by surface plasmon resonance analysis; parameters: species or system Hepatitis C virus subtype 2b; in short: as §1
[15] = system: Homo sapiens; test: Toxicity in human assessed as grade-3 adverse events at 300 to 1250 mg, po bid for 5 days followed by morning dose on day 6; assay type: organism-based; conditions: in vivo, 120 h; in short: as §2
[16] = system: Hepatitis C virus; test: Antiviral activity against Hepatitis C virus harboring […] Y93H mutant infected in human HuH7 by luciferase reporter gene assay; assay type: functional, organism-based; conditions: Hepacivirus hominis; Huh-7
[17] = system: Hepatitis C virus; test: Antiviral activity against Hepatitis C virus genotype 1b infected in human HuH7 assessed as suppression of formation of resistant colonies at 1.5 uM preincubated for 2 weeks followed by 3 week rebound phase by RT-PCR analysis; assay type: functional, organism-based; conditions: Hepacivirus hominis, Huh-7
In short: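 Huh7-Luc genotype 1b replicon cells were incubated for 14 days with the NNI alone (up to 3.75 μM), with TMC435 alone, or with both. A 3-week rebound phase without inhibitor followed, tracking replicon RNA clearance. A parallel colony formation run exposed the cells for 2−3 weeks and scored resistant colonies.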

[18] = system: Hepatitis C virus; test: Antiviral activity against Hepatitis C virus genotype 1b harboring NS5B NNI-1 site P495L mutant infected in human HuH7 by luciferase reporter gene assay relative to wild-type HCV genotype 1b; assay type: functional, Hepacivirus hominis, Huh-7
[19] = system: Hepatitis C virus; test: Antiviral activity against Hepatitis C virus genotype 2b infected in human HuH7 by transient replicon assay; assay type: functional, organism-based, Hepacivirus hominis; conditions: Huh-7
In short: (§4)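 Transient replicon assay using chimeric replicons whose NS5B region is derived from patient isolates of the stated genotype.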

[20] = Cytotoxicity against African green monkey Vero E6 cells after 3 days by resazurin-based fluorescence analysis; assay type: cell-based; conditions: chlorocebus sabaeus
[21] = system: Hepatitis C virus; test: Antiviral activity against Hepatitis C virus genotype 1b harboring NS5B NNI-1 site V494A mutant infected in human HuH7 by luciferase reporter gene assay relative to wild-type HCV genotype 1b; assay type: functional, Hepacivirus hominis, Huh-7
[22] = Binding affinity to His6-tagged Hepatitis C virus Con 1b NS5B delta21 RNA dependent RNA polymerase expressed in Escherichia coli Rosetta 2 (DE3) by surface plasmon resonance analysis; parameters: species or system Hepatitis C virus (isolate Con1); in short: as §1
[23] = system: Homo sapiens; test: Toxicity in HCV genotype 1-infected patient assessed as grade-3 adverse events at 500 to 1000 mg, po bid for 5 days followed by morning dose on day 6; assay type: organism-based; conditions: in vivo, 120 h
In short: (§5)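 HCV genotype 1-infected patients given oral b.i.d. doses of 500 or 1000 mg for 5 days plus a morning dose on day 6, in hydroxypropyl-β-cyclodextrin vehicle; adverse events with grading, laboratory parameters, vital signs, food consumption, appetite and ECG monitored.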

[24] = system: Hepatitis C virus; test: Antiviral activity against Hepatitis C virus genotype 1a infected in human assessed as log10 reduction in HCV RNA level at 500 mg, po bid for 5 days followed by morning dose on day 6 relative to control; assay type: functional, Hepacivirus hominis, subtype 1a; in short: as §3
[25] = system: Hepatitis C virus; test: Antiviral activity against Hepatitis C virus harboring NS5B S282T mutant infected in human HuH7 by luciferase reporter gene assay; assay type: functional, organism-based; conditions: Hepacivirus hominis; Huh-7
[26] = system: Homo sapiens; test: Toxicity in HCV genotype 1-infected patient assessed as effect on appetite at 500 to 1000 mg, po bid for 5 days followed by morning dose on day 6; assay type: organism-based; conditions: in vivo, 120 h; in short: as §5
[27] = system: Hepatitis C virus; test: Antiviral activity against Hepatitis C virus harboring NS5B S96T mutant infected in human HuH7 by luciferase reporter gene assay; assay type: functional, organism-based; conditions: Hepacivirus hominis; Huh-7
[28] = system: Hepatitis C virus subtype 1b
[29] = system: Homo sapiens; test: Toxicity in HCV genotype 1-infected patient assessed as effect on laboratory parameters at 500 to 1000 mg, po bid for 5 days followed by morning dose on day 6; assay type: organism-based; conditions: in vivo, 120 h; in short: as §5
[30] = Drug uptake in Sprague-Dawley rat liver at 10 mg/kg, po after 7 hrs; assay type: ADME, organism-based; parameters: dose 10 mg/kg, route oral; conditions: read-out: Drug uptake
[31] = system: Hepatitis C virus; test: Antiviral activity against Hepatitis C virus genotype 6a infected in human HuH7 by transient replicon assay; assay type: functional, organism-based, Hepacivirus hominis; conditions: Huh-7; in short: as §4

COc1ccc2c(c1)C=C1Cn3c-2c(C2CCCCC2)c2ccc(cc23)C(=O)NS(=O)(=O)N(C)CCOCCN(C)C1=O [TMC-647055]
pEC50 [1]: 6.78
Activity [2]: Active
Activity [3]: Non-toxic
Activity [4]: Active
pKd [5]: 8.14
Activity [6]: Active
Activity [7]: Dose-dependent effect
pKd [8]: 7.52
Activity [9]: Toxic
pEC50 [10]: 7.11
pKd [11]: 8.39
FC [12]: 3.4
FC [13]: 2.4
pKd [14]: 6.06
Activity [15]: Non-toxic
Activity [16]: Active
Activity [17]: Active
fold change (FC) [18]: 371
pEC50 [19]: < 4.55
CC50 at 72 h [20]: > 50000 nM
fold change (FC) [21]: 3
pKd [22]: 8.39
Activity [23]: Non-toxic
FC [24]: 1.4
Activity [25]: Active
Activity [26]: Non-toxic
Activity [27]: Active
T1/2 [28]: 2.17 h
Activity [29]: Non-toxic
concentration at 7 h [30]: 7800 ng/g
pEC50 [31]: 6.95
